Source: ChEMBL document CHEMBL1123102, “Synthesis and anthelmintic activity of 5(6)-(benzimidazol-2-ylcarbamoyl) and (4-substituted piperazin-1-yl)benzimidazoles” (1985)

Key:
Rattus norvegicus [1] = experiment: Antitapeworm activity evaluated as reduction of worms with scolices against Hymenolepis nana in rat ( dose 400 mg/kg X 3) administered orally; assay type: functional; settings: route oral
In short: (§1)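 Newly weaned male albino rats (Freiburg strain, 25–30 g) were infected orally with 200 viable H. nana ova. Those passing eggs on day 17 were treated orally, 3–5 per group, three daily doses after a 5–6 h fast. Rats were fasted again on day 3 of treatment and sacrificed. Worms with scolices and worm-free animals were scored.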

Rattus norvegicus [2] = experiment: Antitapeworm activity evaluated as(percent animal freed of worms) against Hymenolepis nana in rat (dose 400 mg/kg X 3)administered orally; assay type: functional; settings: route oral; in short: as §1
Rattus norvegicus [3] = experiment: Antifilarial activity evaluated as (percent reduction of microfilariae) against Litomosoides carinii in Coton rat, at a dose (30 mg/kg X 5) administered intraperitoneally; assay type: functional
In short: (§2)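 Cotton rats (Sigmodon hispidus) infected with L. carinii by vector mite (Liponyssus bacoti) transmission. Animals with ≥250 microfilariae per 5 µL blood after prepatency were used, 3–4 per experiment. Drug was given i.p. in water or Tween 80 suspension daily for 5 days. Blood smears were read weekly up to 6 weeks. Adult worms were examined at sacrifice on day 42.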

Rattus norvegicus [4] = experiment: Antitapeworm activity evaluated as reduction of worms with scolices against Hymenolepis nana in rat ( dose 250 mg/kg X3 )administered orally; assay type: functional; settings: route oral; in short: as §1
Rattus norvegicus [5] = experiment: Antifilarial activity evaluated as (persistance of microfilaricidal effect)against Litomosoides carinii in Cotton rat, at a dose (30 mg/kg X 5) administered intraperitoneally; assay type: functional; in short: as §2
Rattus norvegicus [6] = experiment: Antitapeworm activity evaluated as(percent animal freed of worms) against Hymenolepis nana in rat (dose 250 mg/kg X 3)administered orally; assay type: functional; settings: route oral; in short: as §1
Rattus norvegicus [7] = experiment: Antifilarial activity evaluated as (percent death of adult worms on day 42) against Litomosoides carinii in Cotton rat, at a dose (30 mg/kg X 5) administered intraperitoneally; assay type: functional
In short: (§3)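 Cotton rats (Sigmodon hispidus) were infected with L. carinii through the vector Liponyssus bacoti. At the end of the prepatent period, animals with at least 250 microfilariae per blood sample were selected, 3–4 per experiment. Drug in water or Tween 80 suspension was given ip daily for 5 days. Blood smears were taken weekly up to 6 weeks. On day 42, animals were killed and the condition of adult male and female worms assessed.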

Rattus norvegicus [8] = experiment: Antifilarial activity evaluated as (percent reduction of microfilariae) against Litomosoides carinii in Coton rat, at a dose (6 mg/kg X 5) administered intraperitoneally; assay type: functional; in short: as §2
Rattus norvegicus [9] = experiment: Antifilarial activity evaluated as (persistance of microfilaricidal effect)against Litomosoides carinii in Coton rat, at a dose (6 mg/kg X 5)administered intraperitoneally; assay type: functional; in short: as §2
Rattus norvegicus [10] = experiment: Antifilarial activity evaluated as (percent death of adult worms on a day 42) against Litomosoides carinii in Coton rat, at a dose (6 mg/kg X 5) administered intraperitoneally; Nil; assay type: functional, organism-based; in short: as §3
Rattus norvegicus [11] = experiment: Antifilarial activity evaluated as (percent death of adult worms on day 42) against Litomosoides carinii in Coton rat, at a dose (30 mg/kg X 5) administered intraperitoneally; assay type: functional; in short: as §3
Rattus norvegicus [12] = experiment: Antitapeworm activity evaluated as reduction of worms with scolices against Hymenolepis nana in rat ( dose 250 mg/kg X 3) administered orally; assay type: functional; settings: route oral; in short: as §1
Rattus norvegicus [13] = experiment: Antifilarial activity evaluated as (persistance of microfilaricidal effect) against Litomosoides carinii in Coton rat, at a dose (30 mg/kg X 5) administered intraperitoneally; assay type: functional; in short: as §2
Rattus norvegicus [14] = experiment: Antitapeworm activity evaluated as reduction of worms with scolices against Hymenolepis nana in rat (dose 250 mg/kg X 3) administered orally; assay type: functional; settings: route oral; in short: as §1
Rattus norvegicus [15] = experiment: Antitapeworm activity evaluated as (percent animal freed of worms) against Hymenolepis nana in rat (dose 100 mg/kg X 3)administered orally; assay type: functional; settings: route oral; in short: as §1
Rattus norvegicus [16] = experiment: Antitapeworm activity evaluated as reduction of worms with scolices against Hymenolepis nana in rat (dose 50 mg/kg X 3)administered orally; assay type: functional; settings: route oral; in short: as §1
Rattus norvegicus [17] = experiment: Antitapeworm activity evaluated as(percent animal freed of worms) against Hymenolepis nana in rat ( dose 250 mg/kg X 3)administered orally; assay type: functional; settings: route oral; in short: as §1
Rattus norvegicus [18] = experiment: Antitapeworm activity evaluated as reduction of worms with scolices against Hymenolepis nana in rat (dose 100 mg/kg X 3)administered orally; assay type: functional; settings: route oral; in short: as §1
Rattus norvegicus [19] = experiment: Antitapeworm activity evaluated as(percent animal freed of worms) against Hymenolepis nana in rat (dose 50 mg/kg X 3)administered orally; assay type: functional; settings: route oral; in short: as §1

With COC(=O)Nc1nc2cc(C(=O)c3ccccc3)ccc2[nH]1 [MEBENDAZOLE] the Reduction (Rattus norvegicus [1]) was 0% and the Reduction (Rattus norvegicus [2]) was 0%.

COC(=O)Nc1nc2cc(N3CCN(C(=O)c4ccco4)CC3)ccc2[nH]1 was tested, and the Removal (Rattus norvegicus [3]) was over 90%, the Reduction (Rattus norvegicus [4]) was 100% and the Activity (Rattus norvegicus [5]) was 42. For the same compound, the Reduction (Rattus norvegicus [6]) was 100% and the Death (Rattus norvegicus [7]) was 90%.

With CCN(CC)C(=O)N1CCN(C)CC1 [DIETHYLCARBAMAZINE] the Removal (Rattus norvegicus [8]) was over 95%, the Activity (Rattus norvegicus [9]) was 7 and the Death (Rattus norvegicus [10]) was “Nil”.

For CCN(CC)C(=O)N1CCN(c2ccc3[nH]c(NC(=O)OC)nc3c2)CC1, the Removal (Rattus norvegicus [3]) was over 95%, the Death (Rattus norvegicus [11]) was 100% and the Reduction (Rattus norvegicus [12]) was 100%. It also gave an Activity (Rattus norvegicus [13]) of 42 and a Reduction (Rattus norvegicus [6]) of 100%.

COC(=O)Nc1nc2cc(N3CCN(C(=O)c4ccccc4)CC3)ccc2[nH]1 gave a Reduction (Rattus norvegicus [14]) of 100%, a Reduction (Rattus norvegicus [15]) of 100% and a Reduction (Rattus norvegicus [16]) of 100%. For the same compound, the Reduction (Rattus norvegicus [17]) was 100%, the Reduction (Rattus norvegicus [18]) was 100% and the Reduction (Rattus norvegicus [19]) was 85%.
